# Test results from publication PMC11995693 (Journal of medicinal chemistry, 2025).
# “Also recorded” adds a separate entry of the source. Read-outs that look alike come from different tables or passages of the source.
# Assays:
# NHEKs = assay: Screening of TLR3 and IL-6 mRNA expression in NHEKs; type: cell-based, human
# PAMPA-GIT permeability = type: in vitro ADME
# Summary of the method: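 Stirred PAMPA sandwich with the acceptor-side filter coated in GIT-0 lipid. Donor held test or reference compound at 10 μM in pH 7.4 buffer with 0.2% DMSO, against pH 7.4 sink buffer. Incubated 4 h at room temperature. Donor and acceptor were sampled and quantified by LC-MS/MS. Effective permeability (Pe, cm/s) was calculated from filter area × 70% porosity, phase volumes, incubation and steady-state time, and donor concentrations, with membrane retention factor.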
# C57BL/6 mice = conditions: cited from earlier work; for hair growth: topical application
# [1] = Oral pharmacokinetics in mice; type: in vivo, C57BL6 mice; conditions: 100 mg/kg equivalent
# [2] = system: Poly(I:C) + IFNγ stimulated NHEK cells; assay: Poly; type: cell-based, human; conditions: for inhibition of IFNγ-inducible chemokines (CXCL9, CXCL10, CXCL11): 30–100 μM
# Summary of the method: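 Primary human epidermal keratinocytes were seeded and incubated overnight at 37 °C. They were stimulated with Poly(I:C) (50 μg/mL) plus IFNγ (5 ng/mL), with or without test compound at 1, 10, 30 or 100 μM, for 8 h. RNA was isolated, and TaqMan RT-PCR gave fold changes in IL-6, IFNβ, IL-1β, CXCL9, CXCL10 and CXCL11 expression.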
# [3] = Chemical stability in pH buffers; type: physicochemical
# [4] = Preliminary toxicity profile of P13, systemic administration; type: in vivo; conditions: two doses, systemic administration (Figure S2, Table S1)
smiles,measurement,setting,value
"C=C(CC(=O)OC)C(=O)O [Compound 4-MI, 4-methyl itaconate]","effect on TLR3 and IL-6 mRNA / cytokine production, in words",NHEKs; Figure S1,neither 4-MI nor 1A affected the mRNA expression; also recorded: failed to inhibit cytokine production
same,"permeability in PAMPA, in words",PAMPA-GIT permeability,poor permeability
same,efficacy in vivo in the alopecia areata model,C57BL/6 mice; compared at equimolar doses,ineffective
"C=C(CC(=O)OCOC(=O)OC(C)C)C(=O)OCOC(=O)OC(C)C [Compound P2, Bis(((isopropoxycarbonyl)oxy)methyl) 2-Methylenesuccinate]",inhibition of mRNA expression of TLR3 and IL-6,NHEKs; Figure S1,> 90%
same,intact prodrug in plasma,[1],not detectable
same,"inhibition of IFNβ, in words","[2]; 1–100 μM, 8 h",dose dependent inhibition
same,"inhibition of IL-6, in words","[2]; 1–100 μM, 8 h","significant, dose-dependent inhibition"
same,"inhibition of IFNγ-inducible chemokines (CXCL9, CXCL10, CXCL11)",[2]; 8 h,over 50%
"C=C(CC(=O)OCOC(=O)C(C)(C)C)C(=O)O [Compound P4, 2-Methylene-4-oxo-4-((pivaloyloxy)methoxy)butanoic Acid]","chemical stability at pH 7.4, in words",[3],complete instability
"C=C(CC(=O)OCOC(=O)OC(C)C)C(=O)O [Compound P5, 4-(((Isopropoxycarbonyl)oxy)methoxy)-2-methylene-4-oxobutanoic Acid]","chemical stability at pH 7.4, in words",[3],complete instability
"C=C(CC(=O)OCc1oc(=O)oc1C)C(=O)O [Compound P6, 4-((5-Methyl-2-oxo-1,3-dioxol-4-yl)methoxy)-2-methylene-4-oxobutanoic Acid]","chemical stability at pH 7.4, in words",[3],complete instability
"C=C(CC(=O)OCCCOCCCCCCCCCCCCCCCC)C(=O)O [Compound P7, 4-(3-(Hexadecyloxy)-propoxy)-2-methylene-4-oxobutanoic Acid]",permeation index (Pe),PAMPA-GIT permeability,3.21 ×10⁻⁶ cm/s
"C=C(CC(=O)OCOC(=O)OC(C)C)C(=O)OC [Compound P9, 4-(((Isopropoxycarbonyl)oxy)methyl) 1-Methyl 2-Methylenesuccinate]","effect on IL-1β, in words",[2]; 100 μM,showed effects at 100 μM
"C=C(CC(=O)OC)C(=O)OCOC(=O)OC(C)C [Compound P13, 1-(((Isopropoxycarbonyl)oxy)methyl) 4-Methyl 2-Methylenesuccinate]",inhibition of mRNA expression of TLR3 and IL-6,NHEKs; Figure S1,> 90%
same,skin concentrations,C57BL/6 mice; topical administration,considerable skin concentrations
same,hair growth,C57BL/6 mice,significantly promoted hair growth
same,hair growth,C57BL/6 mice; listed as SCD-153,significant increase in hair growth
same,intact prodrug in plasma,[1],undetectable
same,"inhibition of IL-6, in words","[2]; 1–100 μM, 8 h","significant, dose-dependent inhibition"
same,"inhibition of IFNγ-inducible chemokines (CXCL9, CXCL10, CXCL11)",[2]; 8 h,over 50%
same,hematological changes and weight loss,[4],No hematological changes or weight loss
"C=C(CC(=O)O)C(=O)O [IA, Itaconic acid]","effect on TLR3 and IL-6 mRNA / cytokine production, in words",NHEKs; Figure S1,failed to inhibit cytokine production
same,"effect on TLR3 and IL-6 mRNA / cytokine production, in words","NHEKs; Figure S1, listed as 1A",neither 4-MI nor 1A affected the mRNA expression
same,"permeability in PAMPA, in words",PAMPA-GIT permeability,poor permeability
